Consider 6 molecules from ChEMBL document CHEMBL5036335, “Functional Characterization of the Nemertide α Family of Peptide Toxins” (J Nat Prod, 2021).

Each structure is given as a SMILES string.

Series [1] can be described thus: Modulator activity at german cockroach Nav1 expressed in Xenopus laevis oocytes assessed as elicitation in sodium current measured after 1 to 4 days by two-electrode voltage clamp assay. Format: cell-based. The conditions noted are these: Blattella germanica, Oocyte. The essentials: (§1)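 Channel cRNA, with auxiliary subunits rβ1, hβ1 or TipE, transcribed from linearized plasmids; 50 nL of 1 ng/nL injected into stage V–VI X. laevis oocytes, kept in 96 mM NaCl, 2 mM KCl, 1.8 mM CaCl2, 2 mM MgCl2, 5 mM HEPES pH 7.4 with gentamycin. Two-electrode voltage clamp at 18–22 °C in same bath solution; 3 M KCl electrodes of 0.8–1.5 MΩ; currents filtered at 1 kHz, sampled at 20 kHz. EC50 from Hill equation fit.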
(In general: Two-electrode voltage clamp is typically applied to oocytes expressing channels or transporters.)

In series [2] the target is Sodium channel protein type 4 subunit alpha (Rattus norvegicus, UniProt P15390). The series is described as follows: Modulator activity at rat Nav1.4 expressed in Xenopus laevis oocytes assessed as elicitation in sodium current measured after 1 to 4 days by two-electrode voltage clamp assay. Format: cell-based, Oocyte. The procedure, abridged: as §1
Series [3] concerns the target Sodium channel protein type 8 subunit alpha (Mus musculus, UniProt Q9WTU3). As to the kind of experiment: Modulator activity at mouse Nav1.6 expressed in Xenopus laevis oocytes assessed as elicitation in sodium current measured after 1 to 4 days by two-electrode voltage clamp assay. It counts as cell-based, Oocyte. The procedure, abridged: as §1
The target in series [4] is Sodium channel protein type 10 subunit alpha (Rattus norvegicus, UniProt Q62968). As to the kind of experiment: Modulator activity at rat Nav1.8 expressed in Xenopus laevis oocytes assessed as elicitation in sodium current measured after 1 to 4 days by two-electrode voltage clamp assay. It counts as cell-based. Particulars: oocyte; call rule not given here. The essentials:
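Channel cRNA transcribed from linearized plasmid; 50 nL at 1 ng/nL injected into stage V–VI oocytes. Oocytes held in 96 mM NaCl, 2 mM KCl, 1.8 mM CaCl2, 2 mM MgCl2, 5 mM HEPES pH 7.4 with gentamycin. TEVC at 18–22 °C in the same solution, electrodes 3 M KCl, 0.8–1.5 MΩ. Currents filtered 1 kHz, sampled 20 kHz. EC50 from Hill equation fit.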

In series [5] the target is Sodium channel protein type 2 subunit alpha (Rattus norvegicus, UniProt P04775). The series is described as follows: Modulator activity at rat Nav1.2 expressed in Xenopus laevis oocytes assessed as elicitation in sodium current measured after 1 to 4 days by two-electrode voltage clamp assay. Format: cell-based, Oocyte. The procedure, abridged: as §1
Sodium channel protein type 2 subunit alpha, sequence (P04775 whole entry): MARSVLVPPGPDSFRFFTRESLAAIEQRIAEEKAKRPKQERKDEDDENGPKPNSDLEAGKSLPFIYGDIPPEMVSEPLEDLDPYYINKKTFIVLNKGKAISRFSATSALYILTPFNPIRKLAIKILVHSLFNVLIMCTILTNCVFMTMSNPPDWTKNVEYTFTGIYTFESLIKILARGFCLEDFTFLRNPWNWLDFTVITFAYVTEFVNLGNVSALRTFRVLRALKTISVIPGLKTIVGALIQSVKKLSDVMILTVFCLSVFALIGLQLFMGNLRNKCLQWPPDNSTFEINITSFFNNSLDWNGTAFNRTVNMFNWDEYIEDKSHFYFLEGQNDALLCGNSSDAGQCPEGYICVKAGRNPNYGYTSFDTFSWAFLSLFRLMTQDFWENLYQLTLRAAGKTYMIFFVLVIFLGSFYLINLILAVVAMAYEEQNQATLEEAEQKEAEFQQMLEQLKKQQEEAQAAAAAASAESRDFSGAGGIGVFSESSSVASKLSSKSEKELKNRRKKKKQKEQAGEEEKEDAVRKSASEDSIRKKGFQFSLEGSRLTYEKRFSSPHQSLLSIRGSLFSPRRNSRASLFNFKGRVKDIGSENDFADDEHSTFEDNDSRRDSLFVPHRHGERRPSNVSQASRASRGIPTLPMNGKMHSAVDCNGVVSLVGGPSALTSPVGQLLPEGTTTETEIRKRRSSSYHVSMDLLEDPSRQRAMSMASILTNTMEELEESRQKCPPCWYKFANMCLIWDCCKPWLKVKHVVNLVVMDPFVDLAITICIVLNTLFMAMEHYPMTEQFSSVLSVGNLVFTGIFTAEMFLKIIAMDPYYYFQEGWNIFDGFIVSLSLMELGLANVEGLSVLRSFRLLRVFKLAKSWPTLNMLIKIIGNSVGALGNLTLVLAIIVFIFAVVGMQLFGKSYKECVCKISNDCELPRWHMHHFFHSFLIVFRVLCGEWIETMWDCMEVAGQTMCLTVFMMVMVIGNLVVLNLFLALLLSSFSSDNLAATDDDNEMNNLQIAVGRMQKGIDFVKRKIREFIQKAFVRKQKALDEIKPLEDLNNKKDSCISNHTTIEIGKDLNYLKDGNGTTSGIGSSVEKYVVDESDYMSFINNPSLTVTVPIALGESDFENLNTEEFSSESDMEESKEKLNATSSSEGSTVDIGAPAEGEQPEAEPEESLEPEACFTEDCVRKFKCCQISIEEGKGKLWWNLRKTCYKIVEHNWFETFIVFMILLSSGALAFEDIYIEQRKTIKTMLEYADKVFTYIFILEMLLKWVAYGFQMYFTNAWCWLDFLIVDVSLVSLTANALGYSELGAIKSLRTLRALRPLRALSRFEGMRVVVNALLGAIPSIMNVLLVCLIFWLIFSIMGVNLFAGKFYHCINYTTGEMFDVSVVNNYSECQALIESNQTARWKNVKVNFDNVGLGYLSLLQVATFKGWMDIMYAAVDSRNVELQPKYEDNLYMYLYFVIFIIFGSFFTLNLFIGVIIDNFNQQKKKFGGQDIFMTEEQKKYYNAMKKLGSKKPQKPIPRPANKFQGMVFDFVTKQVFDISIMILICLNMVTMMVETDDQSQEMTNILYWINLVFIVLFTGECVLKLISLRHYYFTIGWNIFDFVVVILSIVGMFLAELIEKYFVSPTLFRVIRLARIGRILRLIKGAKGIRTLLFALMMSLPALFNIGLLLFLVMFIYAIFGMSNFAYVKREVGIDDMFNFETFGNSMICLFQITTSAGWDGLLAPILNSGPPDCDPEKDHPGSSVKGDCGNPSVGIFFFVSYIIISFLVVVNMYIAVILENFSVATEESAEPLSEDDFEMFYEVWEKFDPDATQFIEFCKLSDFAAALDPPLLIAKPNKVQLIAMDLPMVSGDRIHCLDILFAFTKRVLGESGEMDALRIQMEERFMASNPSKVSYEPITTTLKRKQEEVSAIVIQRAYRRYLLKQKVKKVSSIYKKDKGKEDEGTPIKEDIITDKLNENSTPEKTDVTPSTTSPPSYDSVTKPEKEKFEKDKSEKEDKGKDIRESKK
The target of series [6] is Sodium channel protein type 1 subunit alpha (Homo sapiens, UniProt P35498). The series is described as follows: Modulator activity at human Nav1.1 expressed in Xenopus laevis oocytes assessed as elicitation in sodium current measured after 1 to 4 days by two-electrode voltage clamp assay. It counts as cell-based, Oocyte. The essentials:
as §1

In series [7] the target is Sodium channel protein type 5 subunit alpha (Homo sapiens, UniProt Q14524). As to the kind of experiment: Modulator activity at human Nav1.5 expressed in Xenopus laevis oocytes assessed as elicitation in sodium current measured after 1 to 4 days by two-electrode voltage clamp assay. It counts as cell-based, Oocyte. The essentials:
as §1

Series [8] deals with Sodium channel protein type 9 subunit alpha (Homo sapiens, UniProt Q15858). The series is described as follows: Modulator activity at human Nav1.7 expressed in Xenopus laevis oocytes assessed as elicitation in sodium current measured after 1 to 4 days by two-electrode voltage clamp assay. Format: cell-based, Oocyte. The essentials:
as §1

A short description of series [9]: Toxicity in Artemia salina assessed as mortality incubated for 24 hrs in dark by microwell assay. It counts as organism-based. The procedure, abridged:
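Nauplii hatched from cysts in aerated artificial seawater (33 g/L), harvested at 24 h, RT. Peptide at 0.003–300 μM in water, in duplicate wells with water control, plus 10–15 nauplii in salt water. Dead and immobilized nauplii counted under a microscope, then the rest killed with MeOH and all counted. % dead or immobilized per well; EC50 by nonlinear regression.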

For series [10], the target named is Sodium channel protein type 3 subunit alpha (Rattus norvegicus, UniProt P08104). The series is described as follows: Modulator activity at rat Nav1.3 expressed in Xenopus laevis oocytes assessed as elicitation in sodium current measured after 1 to 4 days by two-electrode voltage clamp assay. Format: cell-based, Oocyte. The procedure, abridged:
as §1

Sodium channel protein type 3 subunit alpha, sequence (P08104 whole entry): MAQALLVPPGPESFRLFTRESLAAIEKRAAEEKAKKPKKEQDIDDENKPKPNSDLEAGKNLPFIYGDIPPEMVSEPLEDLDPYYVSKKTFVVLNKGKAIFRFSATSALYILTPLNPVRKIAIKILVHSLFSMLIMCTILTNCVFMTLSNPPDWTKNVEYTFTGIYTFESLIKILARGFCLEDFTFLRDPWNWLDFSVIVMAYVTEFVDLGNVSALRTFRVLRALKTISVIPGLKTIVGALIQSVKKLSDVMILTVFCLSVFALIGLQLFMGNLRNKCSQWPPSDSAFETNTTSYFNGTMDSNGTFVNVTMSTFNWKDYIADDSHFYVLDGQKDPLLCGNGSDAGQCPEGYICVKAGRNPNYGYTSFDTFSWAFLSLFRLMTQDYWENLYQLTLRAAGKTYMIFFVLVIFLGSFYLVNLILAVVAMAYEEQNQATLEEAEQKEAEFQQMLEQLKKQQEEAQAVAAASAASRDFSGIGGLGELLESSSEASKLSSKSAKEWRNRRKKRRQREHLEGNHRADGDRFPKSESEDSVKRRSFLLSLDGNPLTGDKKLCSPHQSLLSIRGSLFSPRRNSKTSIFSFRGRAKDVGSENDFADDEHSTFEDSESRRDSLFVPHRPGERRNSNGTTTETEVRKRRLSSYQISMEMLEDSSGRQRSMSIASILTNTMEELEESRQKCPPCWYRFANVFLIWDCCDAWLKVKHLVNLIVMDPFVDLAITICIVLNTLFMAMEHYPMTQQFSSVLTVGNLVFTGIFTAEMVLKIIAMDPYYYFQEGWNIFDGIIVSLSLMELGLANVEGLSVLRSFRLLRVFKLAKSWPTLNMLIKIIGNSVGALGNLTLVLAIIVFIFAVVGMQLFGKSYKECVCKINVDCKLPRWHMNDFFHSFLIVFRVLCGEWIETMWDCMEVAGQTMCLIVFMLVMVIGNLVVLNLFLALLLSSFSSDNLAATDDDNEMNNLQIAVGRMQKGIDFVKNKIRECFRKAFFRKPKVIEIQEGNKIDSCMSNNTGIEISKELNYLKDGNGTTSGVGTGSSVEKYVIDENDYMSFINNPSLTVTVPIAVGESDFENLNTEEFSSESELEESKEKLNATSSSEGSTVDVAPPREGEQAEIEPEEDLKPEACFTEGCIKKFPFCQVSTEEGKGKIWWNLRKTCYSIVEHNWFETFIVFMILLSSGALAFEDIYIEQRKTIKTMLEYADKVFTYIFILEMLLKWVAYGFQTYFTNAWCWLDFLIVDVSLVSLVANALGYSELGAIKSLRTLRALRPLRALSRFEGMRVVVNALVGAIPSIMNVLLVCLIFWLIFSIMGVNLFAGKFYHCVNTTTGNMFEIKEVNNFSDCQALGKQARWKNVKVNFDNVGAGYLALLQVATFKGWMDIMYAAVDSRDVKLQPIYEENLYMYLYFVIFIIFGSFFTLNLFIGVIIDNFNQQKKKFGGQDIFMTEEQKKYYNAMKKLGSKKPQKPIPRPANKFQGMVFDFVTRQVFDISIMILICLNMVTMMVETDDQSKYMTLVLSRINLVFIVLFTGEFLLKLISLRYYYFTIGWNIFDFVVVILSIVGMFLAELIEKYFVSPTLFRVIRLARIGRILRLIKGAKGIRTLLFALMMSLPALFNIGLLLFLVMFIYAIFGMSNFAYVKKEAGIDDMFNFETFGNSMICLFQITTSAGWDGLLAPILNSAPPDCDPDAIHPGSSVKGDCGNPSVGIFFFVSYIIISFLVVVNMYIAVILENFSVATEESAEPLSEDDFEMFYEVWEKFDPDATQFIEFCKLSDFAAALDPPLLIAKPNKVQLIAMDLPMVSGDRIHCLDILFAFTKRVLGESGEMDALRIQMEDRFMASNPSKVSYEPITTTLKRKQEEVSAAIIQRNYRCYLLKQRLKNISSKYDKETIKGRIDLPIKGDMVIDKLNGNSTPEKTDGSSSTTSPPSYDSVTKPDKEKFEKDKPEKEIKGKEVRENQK

By EC50 is commonly meant the concentration needed to bring the measured effect to its halfway point. For the molecule `CC[C@H](C)[C@@H]1NC(=O)[C@@H](NC(=O)CN)CSSC[C@@H]2NC(=O)[C@@H]3CSSC[C@@H](C(=O)N[C@@H](CC(N)=O)C(=O)N4C[C@@H](O)C[C@H]4C(=O)N4C[C@@H](O)C[C@H]4C(=O)N[C@@H](CC(N)=O)C(=O)N[C@@H](CCC(N)=O)C(=O)O)NC(=O)[C@H](CCCCN)NC(=O)[C@H](Cc4ccccc4)NC(=O)[C@H](CC(N)=O)NC(=O)[C@H](Cc4c[nH]c5ccccc45)NC(=O)CNC(=O)[C@H](CSSC[C@H](NC(=O)[C@H](Cc4ccccc4)NC(=O)[C@H](CO)NC(=O)CNC(=O)[C@H]([C@@H](C)O)NC(=O)[C@H](CO)NC1=O)C(=O)N[C@@H]([C@@H](C)O)C(=O)N[C@@H](CC(C)C)C(=O)N[C@@H](CO)C(=O)N[C@@H](CCCCN)C(=O)NCC(=O)N3)NC(=O)[C@H](CC(N)=O)NC(=O)[C@H](CCCCN)NC(=O)[C@H]([C@@H](C)O)NC2=O`, the EC50 in [1] is 0.0111 µM; in series [2], 0.0146 µM; in [3] it was 0.124 µM; in series [4] it was “Not Active”; in [5], 0.134 µM; in series [6] it was 0.092 µM. The 50% effective concentration (EC50) in series [7] was determined as 0.0278 µM; in series [8] it was 0.0805 µM; in series [10], 0.0129 µM. Further, the EC50 at 24 h in [9] stood at 0.4 µM.
`CC[C@H](C)[C@@H]1NC(=O)[C@@H](NC(=O)CN)CSSC[C@@H]2NC(=O)[C@@H]3CSSC[C@@H](C(=O)N[C@@H](CC(N)=O)C(=O)N4C[C@@H](O)C[C@H]4C(=O)N4C[C@@H](O)C[C@H]4C(=O)N[C@@H](CC(N)=O)C(=O)N[C@@H](CCC(N)=O)C(=O)O)NC(=O)[C@H](CCCCN)NC(=O)[C@H](Cc4ccccc4)NC(=O)[C@H](CC(N)=O)NC(=O)[C@H](Cc4c[nH]c5ccccc45)NC(=O)CNC(=O)[C@H](CSSC[C@H](NC(=O)[C@H](C(C)C)NC(=O)[C@H](CO)NC(=O)CNC(=O)[C@H]([C@@H](C)O)NC(=O)[C@H](C)NC1=O)C(=O)N[C@@H]([C@@H](C)O)C(=O)N[C@@H](CC(C)C)C(=O)N[C@@H](CO)C(=O)N[C@@H](CCCCN)C(=O)NCC(=O)N3)NC(=O)[C@H](CC(N)=O)NC(=O)[C@H](CCCCN)NC(=O)[C@H]([C@@H](C)O)NC2=O`: the concentration for a half-maximal effect (EC50) was 0.0872 µM in series [1]; 1.15 µM in series [2]; 1.36 µM in series [3]; “Not Active” in series [4]; 0.0979 µM in series [5]; 0.126 µM in series [6]. Besides, the half-maximal effective concentration (EC50) stood at 0.149 µM in series [7], 1.3 µM in series [8] and 0.128 µM in [10]. Further, the EC50 at 24 h in series [9] was found to be 2.9 µM.
Regarding `CC[C@H](C)[C@@H]1NC(=O)[C@@H](NC(=O)CN)CSSC[C@@H]2NC(=O)[C@@H]3CSSC[C@@H](C(=O)N[C@@H](CC(N)=O)C(=O)N4C[C@@H](O)C[C@H]4C(=O)N4C[C@@H](O)C[C@H]4C(=O)N[C@@H](CC(N)=O)C(=O)N[C@@H](CCC(N)=O)C(=O)O)NC(=O)[C@H](Cc4cnc[nH]4)NC(=O)[C@H](Cc4ccccc4)NC(=O)[C@H](CC(N)=O)NC(=O)[C@H](Cc4c[nH]c5ccccc45)NC(=O)CNC(=O)[C@H](CSSC[C@H](NC(=O)[C@H](Cc4ccccc4)NC(=O)[C@H](CO)NC(=O)CNC(=O)[C@H]([C@@H](C)O)NC(=O)[C@H](CCCCN)NC1=O)C(=O)N[C@@H]([C@@H](C)O)C(=O)N[C@@H](CC(C)C)C(=O)N[C@@H](CO)C(=O)N[C@@H](CCCCN)C(=O)NCC(=O)N3)NC(=O)[C@H](CC(N)=O)NC(=O)[C@H](CCCCN)NC(=O)[C@H]([C@@H](C)O)NC2=O`, the EC50 in series [1] is 0.0026 µM; in [2] it was 0.0464 µM; in [3], 0.0363 µM; in [4], “Not Active”; in [5], 0.0243 µM; in series [6], 0.0079 µM. Besides, the EC50 came to 0.215 µM in series [7], 0.0972 µM in series [8] and 0.106 µM in series [10]. For the same molecule, in series [9], the EC50 at 24 h amounted to 2.8 µM.
Take `CC[C@H](C)[C@@H]1NC(=O)[C@@H](NC(=O)CN)CSSC[C@@H]2NC(=O)[C@@H]3CSSC[C@@H](C(=O)N[C@@H](CC(N)=O)C(=O)N4C[C@@H](O)C[C@H]4C(=O)N4C[C@@H](O)C[C@H]4C(=O)N[C@@H](CC(N)=O)C(=O)N[C@@H](CCC(N)=O)C(=O)O)NC(=O)[C@H](CCCCN)NC(=O)[C@H](Cc4ccccc4)NC(=O)[C@H](CC(N)=O)NC(=O)[C@H](Cc4c[nH]c5ccccc45)NC(=O)CNC(=O)[C@H](CSSC[C@H](NC(=O)CNC(=O)[C@H](CO)NC(=O)CNC(=O)[C@H]([C@@H](C)O)NC(=O)[C@H](CCCCN)NC1=O)C(=O)N[C@@H]([C@@H](C)O)C(=O)N[C@@H](CC(C)C)C(=O)N[C@@H](CO)C(=O)N[C@@H](CCCCN)C(=O)NCC(=O)N3)NC(=O)[C@H](CC(N)=O)NC(=O)[C@H](CCCCN)NC(=O)[C@H]([C@@H](C)O)NC2=O`: the concentration giving a half-maximal response (EC50) was 0.0975 µM in series [1]; 0.15 µM in [2]; 0.0928 µM in series [3]; “Not Active” in series [4]; 0.138 µM in [5]; 0.126 µM in series [6]. Also, the concentration giving a half-maximal response (EC50) worked out at 0.108 µM in series [7], 0.102 µM in series [8] and 0.139 µM in series [10]. Besides, in series [9], the concentration giving a half-maximal response (EC50) at 24 h turned out to be 4.7 µM.
Consider `CC[C@H](C)[C@@H]1NC(=O)[C@@H](NC(=O)CN)CSSC[C@@H]2NC(=O)[C@@H]3CSSC[C@@H](C(=O)N[C@@H](CC(N)=O)C(=O)N[C@H](CCCCN)C(=O)N4C[C@@H](O)C[C@H]4C(=O)N[C@@H](CC(N)=O)C(=O)N[C@@H](CCC(N)=O)C(=O)O)NC(=O)[C@H](Cc4cnc[nH]4)NC(=O)[C@H](Cc4ccccc4)NC(=O)[C@H](CC(N)=O)NC(=O)[C@H](Cc4c[nH]c5ccccc45)NC(=O)CNC(=O)[C@H](CSSC[C@H](NC(=O)[C@H](CCSC)NC(=O)[C@H](CO)NC(=O)CNC(=O)[C@H](C(C)C)NC(=O)[C@@H]4CCCN4C1=O)C(=O)N[C@@H]([C@@H](C)O)C(=O)N[C@@H](CC(C)C)C(=O)N[C@@H](CO)C(=O)N[C@@H](CC(N)=O)C(=O)NCC(=O)N3)NC(=O)[C@H](CC(N)=O)NC(=O)[C@H](CCCCN)NC(=O)[C@H]([C@@H](C)O)NC2=O`, for which the half-maximal effective concentration (EC50) in series [1] was 0.0095 µM; in [2] (oocyte) it was 0.811 µM; in series [3] (oocyte), 0.148 µM; in [4], “Not Active”; in series [5] (oocyte), 0.0504 µM; in series [6] (oocyte), 0.172 µM. The EC50 in series [7] (oocyte) turned out to be 0.156 µM; in series [8] (oocyte) it was 0.129 µM; in series [10] (oocyte), 0.17 µM. In addition, in series [9], the 50% effective concentration (EC50) at 24 h amounted to 6.1 µM.
For `CC[C@H](C)[C@@H]1NC(=O)[C@@H](NC(=O)CN)CSSC[C@@H]2NC(=O)[C@@H]3CSSC[C@@H](C(=O)N[C@@H](CC(N)=O)C(=O)N4C[C@@H](O)C[C@H]4C(=O)N4C[C@@H](O)C[C@H]4C(=O)N[C@@H](CC(N)=O)C(=O)N[C@@H](CCC(N)=O)C(=O)O)NC(=O)[C@H](Cc4cnc[nH]4)NC(=O)[C@H](Cc4ccccc4)NC(=O)[C@H](CC(N)=O)NC(=O)[C@H](Cc4c[nH]c5ccccc45)NC(=O)CNC(=O)[C@H](CSSC[C@H](NC(=O)[C@H](Cc4ccccc4)NC(=O)[C@H](CO)NC(=O)CNC(=O)[C@H]([C@@H](C)O)NC(=O)[C@H](C)NC1=O)C(=O)N[C@@H]([C@@H](C)O)C(=O)N[C@@H](CC(C)C)C(=O)N[C@@H](CO)C(=O)N[C@@H](CCCCN)C(=O)NCC(=O)N3)NC(=O)[C@H](CC(N)=O)NC(=O)[C@H](CCCCN)NC(=O)[C@H]([C@@H](C)O)NC2=O`, the EC50 in series [1] is 0.0078 µM; in [2], 0.0154 µM; in [3], 0.0669 µM; in series [4], “Not Active”; in series [5], 0.156 µM; in series [6] it was 0.102 µM. Also, the EC50 in series [7] is 0.133 µM; in series [8], 0.073 µM; in series [10], 0.0094 µM. For the same molecule, in series [9], the half-maximal effective concentration (EC50) at 24 h was determined as 0.4 µM.
